Compound activity deposited in PubChem by several laboratories.
The list is not random: actives were taken first. Their share in the collection is about 2%.
PTPN22 inh 2: LYP (human) phosphatase inhibition; Q9Y2R2; recombinant LYP catalytic domain, DiFMUP fluorescence; inhibition, % at 2 µM; hit rate 0.21% among 96,000; AID 640;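 active = inhibition at 2 µM at or above a set limit, the screen mean plus 3 SD, cut at about 24% in these data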;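 note: 0% = DMSO with enzyme and 100% = enzyme fully blocked by orthovanadate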
Plk1 PBD FP: inhibitors of human Plk1 polo box domain binding | P53350 | Plk1 PBD phosphopeptide binding, fluorescence polarization | inhibition, %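 (tested at about 20 µM)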 | hit rate 0.13% among 97,000 | AID 693; in the data active = inhibition above about 34%, passing the limit was not always enough
PLK1 kinase inh: inhibitors of human PLK1 kinase; P53350; recombinant PLK1 kinase, TR-FRET peptide phosphorylation; inhibition, % at 10 µM; hit rate 0.53% among 97,000; AID 619;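 active = inhibition of 50% or more in the single-concentration screen; inactive = inhibition below 50%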;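 note: 0% = DMSO max control and 100% = H-89 dihydrochloride min control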
LYP act: LYP (human) phosphatase activation. AID 697. hit rate 0.11% among 96,000. activation, % at 2 µM. recombinant LYP, DiFMUP fluorescence; 0 = plate median, 100 = signal doubled. Q9Y2R2;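 active = activation at 2 µM above a set limit, the mean plus 5 SD, cut at about 37% in these data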
HIV Rev-RRE inh: HIV Rev-RRE protein-RNA interaction inhibition. P05866. Rev peptide-RRE RNA binding, FRET. inhibition, % at 8 µM. hit rate 0.79% among 97,000. AID 704;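 active = inhibition above the screen-wide mean plus 3 SD, cut at about 35% in these data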;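 note: 0% = median DMSO wells and 100% = median Neomycin B control wells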
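Test system: Cy5-tagged RRE RNA duplex with fluorescein-tagged Rev peptide; Probe or stimulus: labelled Rev peptide; Schedule: 5 min preincubation and 15 min binding, 25 °C; Signal: FRET fluorescence readout; Evaluation: % inhibition from 671/540 nm acceptor-to-donor ratio, scaled between controls; Control set: DMSO and neomycin B.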
EphB4 ephrin blk: blocks human EphB4 binding to ephrin-B2; P54760; EphB4 LBD / TNYL-RAW-Alexa532 peptide, fluorescence polarization; inhibition, % at 7 µM; hit rate 0.15% among 97,000;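 active = inhibition above the screen-wide mean inhibition plus 3 SD, cut at about 15% in these data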;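 note: 0% = DMSO wells and 100% = excess unlabeled TNYL-RAW peptide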
* marks the source's active call; other numbers are inactive results; [ ] = dose if it differs, or a comment.

Screening O=C(O)CCCC(=O)NCCc1ccncc1 returned PTPN22 inh 2 -9.1, Plk1 PBD FP -8.0, PLK1 kinase inh -16.1, LYP act 7.6, HIV Rev-RRE inh 9.0 and EphB4 ephrin blk -9.1.
Cc1ccc2nc3c(cc(C(N)=S)c(=N)n3CCCOC(C)C)c(=O)n2c1 was read as PTPN22 inh 2 -1.5, Plk1 PBD FP 10.8, PLK1 kinase inh -2.0, LYP act 0.2, HIV Rev-RRE inh 59.1* and EphB4 ephrin blk 4.1.
CCOC(=O)c1sc(NC(=O)C(CC)Sc2nc3ccccc3[nH]2)nc1C (stereo not given) was read as PTPN22 inh 2 25.3*, Plk1 PBD FP -19.5, PLK1 kinase inh -9.2, LYP act -24.0, HIV Rev-RRE inh 3.9 and EphB4 ephrin blk 1.6.
Screening Cc1ccc(C)c(C(=O)n2cnnc2N)c1 returned PTPN22 inh 2 8.1, Plk1 PBD FP 7.5, PLK1 kinase inh 54.5*, LYP act -4.6, HIV Rev-RRE inh 7.5 and EphB4 ephrin blk 1.3.
`O=C(NNC(=O)C1CCCCC1)C(=O)NC1CCCCC1` gave PTPN22 inh 2 6.7, Plk1 PBD FP -11.1, PLK1 kinase inh -10.9, LYP act -3.0, HIV Rev-RRE inh 8.7 and EphB4 ephrin blk 16.1*.
COc1ccc(S(=O)(=O)NCc2ccccc2)cc1 was read as PTPN22 inh 2 0.6, Plk1 PBD FP -28.7, PLK1 kinase inh -16.3, LYP act -2.2, HIV Rev-RRE inh 3.2 and EphB4 ephrin blk 2.7.
Screening Cc1cc(/C=C2\SC(=S)NC2=O)c(C)n1C returned PTPN22 inh 2 2.9, Plk1 PBD FP -15.3, PLK1 kinase inh -16.6, LYP act 0.9, HIV Rev-RRE inh 54.2* and EphB4 ephrin blk 6.6.
`CCN1CCc2nc(NC(=O)Cc3ccc4c(c3)OCCO4)sc2C1` gave PTPN22 inh 2 -2.7, Plk1 PBD FP 2.4, PLK1 kinase inh 2.5, LYP act 0.0, HIV Rev-RRE inh 11.1 and EphB4 ephrin blk 1.9.
`COC(=O)C(C)Sc1nnc(Cc2cc(=O)[nH]c(=O)[nH]2)n1-c1cccc(OC)c1` (stereo not given) gave PTPN22 inh 2 3.7, Plk1 PBD FP -1.4, PLK1 kinase inh -5.8, LYP act -5.2, HIV Rev-RRE inh 2.4 and EphB4 ephrin blk 2.6.
Cc1ccc(-c2nnc(N3CCN(C(=O)CN4C(=O)c5ccccc5C4=O)CC3)c3ccccc23)cc1 was read as PTPN22 inh 2 -2.9, Plk1 PBD FP 35.7, PLK1 kinase inh -3.5, LYP act 5.3, HIV Rev-RRE inh 5.0 and EphB4 ephrin blk 9.5.
For Cc1cc(/C=C2/SC(=S)N(c3cccc(C(F)(F)F)c3)C2=O)c(C)n1-c1cccnc1 the results were PTPN22 inh 2 13.5, Plk1 PBD FP -137.2, PLK1 kinase inh -42.1, LYP act -8.8, HIV Rev-RRE inh 43.6* and EphB4 ephrin blk 4.2.
Screening COc1ccc(CNCC(O)(c2ccc(Cl)cc2)c2ccc(Cl)cc2)cc1OC returned PTPN22 inh 2 3.1, Plk1 PBD FP 2.4, PLK1 kinase inh 7.6, LYP act 0.1, HIV Rev-RRE inh 62.9* and EphB4 ephrin blk -5.0.
Screening O=c1ccn(-c2cccc(C(F)(F)F)c2)nc1-c1ccn(-c2ccccc2F)n1 returned PTPN22 inh 2 1.4, Plk1 PBD FP -19.6, PLK1 kinase inh 7.4, LYP act 1.0, HIV Rev-RRE inh 2.6 and EphB4 ephrin blk 2.5.
For COc1cccc(-n2c(SC3CCOC3=O)nc3ccccc3c2=O)c1 (stereo not given) the results were PTPN22 inh 2 5.9, Plk1 PBD FP 1.7, PLK1 kinase inh -11.2, LYP act -4.0, HIV Rev-RRE inh 2.0 and EphB4 ephrin blk -5.1.
For Cc1cc2c(=O)[nH]cnc2s1 the results were PTPN22 inh 2 3.4, Plk1 PBD FP -35.0, PLK1 kinase inh 0.2, LYP act -1.1, HIV Rev-RRE inh 6.6 and EphB4 ephrin blk 2.7.
For CCCCCCCCCC(=O)N/N=C(\C)c1cccnc1 the results were PTPN22 inh 2 8.2, Plk1 PBD FP -6.8, PLK1 kinase inh -8.7, LYP act -7.7, HIV Rev-RRE inh 9.5 and EphB4 ephrin blk -4.3.
`Cc1ccc(C(=O)n2nc(-c3ccco3)nc2N)cc1` gave PTPN22 inh 2 28.8*, Plk1 PBD FP -10.2, PLK1 kinase inh -10.5, LYP act -27.5, HIV Rev-RRE inh 3.5 and EphB4 ephrin blk 4.9.
